{"source": "ChEMBL document CHEMBL5046323", "about": "“Discovery of Phospholipase D Inhibitors with Improved Drug-like Properties and Central Nervous System Penetrance” (ACS Med Chem Lett, 2022)", "key": {"[1]": {"assay": "Cmax in sc dosed C57BL/6 mouse by LC-MS/MS analysis", "format": "ADME, organism-based", "set-up": "route subcutaneous", "settings": "in vivo"}, "[2]": {"assay": "Drug concentration in sc dosed C57BL/6 mouse brain measured after 60 mins by LC-FTICR-MS analysis", "format": "ADME, organism-based", "settings": "read-out: Ct", "method_in_brief": "(§1)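 Mice dosed subcutaneously at 10 mg/kg 15, 30 or 60 min before injection of 1-butanol-d10; tissues (liver, brain) collected 15 min after butanol injection for compound levels.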"}, "[3]": {"biological_target": "T1, Cytochrome P450 1A2 (Homo sapiens, UniProt P05177)", "T1 sequence (P05177 whole entry)": "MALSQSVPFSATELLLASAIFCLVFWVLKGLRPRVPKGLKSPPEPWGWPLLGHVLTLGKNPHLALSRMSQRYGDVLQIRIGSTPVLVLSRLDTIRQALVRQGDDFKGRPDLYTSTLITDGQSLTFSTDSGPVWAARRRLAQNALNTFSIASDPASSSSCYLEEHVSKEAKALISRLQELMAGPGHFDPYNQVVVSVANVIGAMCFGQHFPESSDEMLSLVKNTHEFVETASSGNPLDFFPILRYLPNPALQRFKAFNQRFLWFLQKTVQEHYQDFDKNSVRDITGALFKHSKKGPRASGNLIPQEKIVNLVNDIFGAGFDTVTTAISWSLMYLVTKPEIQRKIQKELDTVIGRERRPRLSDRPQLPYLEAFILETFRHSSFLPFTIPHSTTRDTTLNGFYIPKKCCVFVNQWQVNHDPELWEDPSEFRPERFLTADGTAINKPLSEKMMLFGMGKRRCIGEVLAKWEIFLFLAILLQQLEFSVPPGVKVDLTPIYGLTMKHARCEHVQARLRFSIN", "assay": "Inhibition of CYP1A2 (unknown origin)", "format": "ADME"}, "[4]": {"assay": "Unbound brain concentration in sc dosed C57BL/6 mouse measured after 60 mins by LC-FTICR-MS analysis", "format": "ADME, organism-based", "settings": "in vivo, 1 h", "method_in_brief": "as §1"}, "[5]": {"assay": "Oral bioavailability in rat", "format": "ADME, organism-based", "settings": "in vivo", "method_in_brief": "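Rat oral PK, average of two experiments with n = 3 rats each; formulation HPMC/Tween.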"}, "[6]": {"biological_target": "Phospholipase D2 (Homo sapiens, UniProt O14939)", "sequence (O14939 whole entry)": "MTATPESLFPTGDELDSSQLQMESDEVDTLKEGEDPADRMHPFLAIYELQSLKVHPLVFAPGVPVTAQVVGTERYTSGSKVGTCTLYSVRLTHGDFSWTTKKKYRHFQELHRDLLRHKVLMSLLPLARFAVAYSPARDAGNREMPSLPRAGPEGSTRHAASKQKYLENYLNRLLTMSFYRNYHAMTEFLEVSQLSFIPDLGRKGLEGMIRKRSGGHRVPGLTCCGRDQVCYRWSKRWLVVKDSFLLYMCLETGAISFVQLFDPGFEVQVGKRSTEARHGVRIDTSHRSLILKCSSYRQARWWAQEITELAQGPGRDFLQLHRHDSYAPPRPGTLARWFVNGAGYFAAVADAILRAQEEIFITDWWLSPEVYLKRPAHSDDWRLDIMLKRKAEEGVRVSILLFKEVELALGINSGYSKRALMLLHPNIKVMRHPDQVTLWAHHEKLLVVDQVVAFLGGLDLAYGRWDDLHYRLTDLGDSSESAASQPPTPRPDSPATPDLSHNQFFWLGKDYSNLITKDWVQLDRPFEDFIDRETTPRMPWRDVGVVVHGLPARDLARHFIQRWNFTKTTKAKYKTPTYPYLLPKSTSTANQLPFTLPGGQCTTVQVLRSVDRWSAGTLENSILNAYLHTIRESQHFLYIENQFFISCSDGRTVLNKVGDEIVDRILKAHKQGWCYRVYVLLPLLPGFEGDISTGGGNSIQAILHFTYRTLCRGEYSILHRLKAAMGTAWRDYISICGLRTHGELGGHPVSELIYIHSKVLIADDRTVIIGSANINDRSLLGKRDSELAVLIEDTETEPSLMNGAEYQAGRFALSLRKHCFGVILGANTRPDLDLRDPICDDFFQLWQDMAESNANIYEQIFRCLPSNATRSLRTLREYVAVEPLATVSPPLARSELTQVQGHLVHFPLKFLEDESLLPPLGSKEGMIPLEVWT", "assay": "Inhibition of PLD2 (unknown origin) expressed in human HEK cells by immunoprecipitation", "format": "cell-based", "method_in_brief": "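PLD1 or PLD2 immunoprecipitated from HEK-293 cell lysates and captured on plate with an antibody (ELISA format); 08:0 phosphatidylcholine substrate; released choline detected by Amplex Red readout.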"}, "[7]": {"test_system": "BCRP", "assay": "Efflux ratio of apparent permeability from basolateral to apical side over apical to basolateral side in dog MDCK-BCRP cells", "format": "ADME, cell-based, Canis lupus familiaris"}, "[8]": {"assay": "Plasma protein binding in sc dosed C57BL/6 mouse assessed as unbound fraction by LC-MS/MS analysis", "format": "ADME, organism-based", "settings": "in vivo"}, "[9]": {"assay": "Microsomal stability in rat liver microsomes assessed as intrinsic clearance", "format": "ADME, Microsome", "settings": "read-out: CLH", "method_in_brief": "(§2)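 Intrinsic clearance (CLint) determined in rat or human liver microsomes.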"}, "[10]": {"test_system": "MDR1 (P-gp)", "assay": "Efflux ratio of apparent permeability from basolateral to apical side over apical to basolateral side in dog MDCK-MDR1 cells", "format": "ADME, cell-based, Canis lupus familiaris", "method_in_brief": "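Efflux ratio calculated as Papp(B–A)/Papp(A–B) across MDR1-transfected MDCK monolayers.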"}, "[11]": {"assay": "AUClast in sc dosed C57BL/6 mouse by LC-MS/MS analysis", "format": "ADME, organism-based", "set-up": "route subcutaneous, time 0 - last", "settings": "in vivo"}, "[12]": {"assay": "Plasma protein binding in rat", "format": "ADME, cell-free"}, "[13]": {"assay": "Unbound brain concentration in sc dosed C57BL/6 mouse measured after 30 mins by LC-FTICR-MS analysis", "format": "ADME, organism-based", "settings": "in vivo, 0.5 h", "method_in_brief": "as §1"}, "[14]": {"biological_target": "Cytochrome P450 2C19 (Homo sapiens, UniProt P33261)", "sequence (P33261 whole entry)": "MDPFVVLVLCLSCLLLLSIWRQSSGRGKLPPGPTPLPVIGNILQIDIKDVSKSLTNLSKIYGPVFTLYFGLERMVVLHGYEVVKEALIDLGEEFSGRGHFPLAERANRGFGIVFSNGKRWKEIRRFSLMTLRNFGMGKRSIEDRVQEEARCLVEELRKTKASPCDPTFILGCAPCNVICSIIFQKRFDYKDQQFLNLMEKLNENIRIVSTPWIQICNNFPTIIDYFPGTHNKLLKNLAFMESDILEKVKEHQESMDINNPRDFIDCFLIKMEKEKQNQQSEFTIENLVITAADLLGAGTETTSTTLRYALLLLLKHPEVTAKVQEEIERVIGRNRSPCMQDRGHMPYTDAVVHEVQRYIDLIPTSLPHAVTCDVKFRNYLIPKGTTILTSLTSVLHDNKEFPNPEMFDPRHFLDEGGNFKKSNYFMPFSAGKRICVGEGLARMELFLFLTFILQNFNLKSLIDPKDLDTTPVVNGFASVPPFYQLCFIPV", "assay": "Inhibition of CYP2C19 (unknown origin)", "format": "ADME"}, "[15]": {"assay": "Microsomal stability in human liver microsomes assessed as intrinsic clearance", "format": "ADME, Microsome", "settings": "read-out: CLH", "method_in_brief": "as §2"}}}
{"smiles": "C[C@@H]1CN(C(=O)[C@H](C)N2CCC(n3c(=O)[nH]c4ccccc43)CC2)C[C@@H](C)N1", "values": [{"measurement": "Cmax", "setting": "[1]", "result": 2960, "unit": "ng/mL"}, {"measurement": "concentration at 1 h", "setting": "[2]", "result": 117, "unit": "ng/g"}, {"measurement": "IC50", "setting": "[3]", "result": "> 10", "unit": "µM"}, {"measurement": "Drug uptake(free)", "setting": "[4]", "result": 53.2, "unit": "nM"}, {"measurement": "bioavailability", "setting": "[5]", "result": 21, "unit": "%"}, {"measurement": "IC50", "setting": "[6]", "result": 0.23, "unit": "µM"}, {"measurement": "efflux ratio", "setting": "[7]", "result": 1.2}, {"measurement": "Fu", "setting": "[8]", "result": 17.5, "unit": "%"}, {"measurement": "CLint scaled", "setting": "[9]", "result": 64, "unit": "mL/min/kg"}, {"measurement": "efflux ratio", "setting": "[10]", "result": 9.2}, {"measurement": "AUC(0-t)", "setting": "[11]", "result": 7990, "unit": "ng·h/mL"}, {"measurement": "PPB", "setting": "[12]", "result": 36.3, "unit": "%"}, {"measurement": "Drug uptake(free)", "setting": "[13]", "result": 49.5, "unit": "nM"}, {"measurement": "IC50", "setting": "[14]", "result": "> 10", "unit": "µM"}, {"measurement": "CLint scaled", "setting": "[15]", "result": 6, "unit": "mL/min/kg"}]}
